This is an account of results in ChEMBL document CHEMBL1806448, “Optimization of a pyrazole hit from FBDD into a novel series of indazoles as ketohexokinase inhibitors” (Bioorg Med Chem Lett, 2011).

SMILES strings stand for the structures. pIC50: −log10 of the molar value.

In data set [1] the target is T1, Ketohexokinase (Homo sapiens, UniProt P50053).
T1 sequence (P50053 whole entry): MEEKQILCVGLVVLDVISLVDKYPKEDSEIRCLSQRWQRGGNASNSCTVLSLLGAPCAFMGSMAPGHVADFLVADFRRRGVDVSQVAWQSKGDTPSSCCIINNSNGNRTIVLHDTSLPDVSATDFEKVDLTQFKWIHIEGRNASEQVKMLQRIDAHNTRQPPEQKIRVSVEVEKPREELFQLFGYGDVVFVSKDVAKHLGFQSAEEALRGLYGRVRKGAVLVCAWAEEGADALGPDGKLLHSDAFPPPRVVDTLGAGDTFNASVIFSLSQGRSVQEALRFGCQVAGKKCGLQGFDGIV
Description: Inhibition of KHK-mediated conversion of D-fructose to fructose-1-phosphate after 60 mins by high throughput mass spectrometry analysis. The method in brief:
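KHK enzyme assay at 25 °C with 200 µM fructose, 100 µM ATP and 2 nM KHK under steady-state conditions for 60 min. Fructose-1-P product read out by high-throughput mass spectrometry (RapidFire). 12-point dose–response curve used to derive IC50. 384-well format.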

Data set [2] is described as follows: Metabolic stability in rat liver microsomes assessed as compound remaining after 10 mins. Type of data set: ADME, Microsome. To be noted: read-out: Stability. For orientation: Liver microsomes are a subcellular fraction often used to study metabolism.
The test system of data set [3] is Rattus norvegicus. The experiment in a line: AUClast in rat at 10 mg/kg, po after 24 hrs. Type of data set: ADME, organism-based, Plasma. Details: time < 24 hr, dose 10 mg/kg, route oral. Conditions: in vivo. A digest of the protocol:
(§1)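 Rat pharmacokinetics over 24 h. Oral dose 10 mg/kg and iv dose 2 mg/kg.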

Data set [4] is described as follows: Volume of distribution at steady state in rat at 2 mg/kg, iv after 24 hrs. It is filed as ADME, organism-based. The arrangement: dose 2 mg/kg, route intravenous. To be noted: in vivo, read-out: Vdss. A digest of the protocol:
as §1

Data set [5] in a line: Bioavailability in rat at 10 mg/kg, po after 24 hrs. To be noted: in vivo.
A short description of data set [6]: Half life in rat at 10 mg/kg, po after 24 hrs. It is filed as ADME, organism-based. The arrangement: dose 10 mg/kg, route oral. To be noted: in vivo. A digest of the protocol: as §1
Data set [7] is described as follows: Clearance in rat at 2 mg/kg, iv after 24 hrs. It is filed as ADME, organism-based. Conditions: in vivo. Details: dose 2 mg/kg, route intravenous. The method in brief:
as §1

Data set [8] in a line: Cmax in rat at 10 mg/kg, po after 24 hrs. Type of data set: ADME, organism-based. The arrangement: dose 10 mg/kg, route oral. Conditions: in vivo. The method in brief: as §1
Data set [9] can be described thus: Inhibition of sodium channel at 10 uM.

With `CSc1nn(-c2ccccc2)c2cc(C3=CCNCC3)ccc12`, the pIC50 – broadly, −log10 of the IC50, conventionally taken in molar units – in data set [1] was 7.10. The remaining at 10 min in [2] was 72%.
Compound `CCc1nn(-c2ccccc2)c2cc(N3CCN(C4CCNC4)CC3)ccc12` (configuration not stated) came in with an AUClast in [3] of 4890 ng·h/mL. The pIC50 in data set [1] is 6.04. Also, the Vd in [4] came out at 13.9 L/kg. Also, the bioavailability – broadly, the share of a dose that reaches the circulation, judged against a reference dose that is usually intravenous – in data set [5] was 72.4%. The half-life (usually how long it takes for the measured level to halve) in [6] is 19.6 h. The clearance (usually the volume of plasma or blood freed of the substance per unit of time) in [7] was determined as 21.2 mL/min/kg. Besides, in data set [8], the peak concentration (Cmax) (as a rule, the maximum level reached in the sampled fluid or tissue) is 399 ng/mL.
For `CSc1nn(-c2ccccc2)c2c(C3=CCNCC3)cccc12`, the pIC50 in data set [1] is 4.94.
In the case of `CCc1nc(-c2ccccc2)n2cc(N3CCNCC3)ccc12`, the negative-log IC50 (pIC50) in [1] was below 4.70.
As to `CCc1nn(-c2ccccc2)c2cc(N3CCN(C4CCNCC4)CC3)ccc12`, in data set [9], the inhibition (in general, the relative decrease from the control value, in per cent) came out at 61%.
In turn, `CSc1nn(-c2ccccc2)c2cc(NC(=O)CC3CCNCC3)ccc12` showed a pIC50 in [1] of 6.17.
Same read-out and setting: the result for `CSc1nn(-c2ccc([N+](=O)[O-])cc2)c2cc(C3=CCNCC3)ccc12` reads 6.32.
As to `CCc1nn(-c2ccccc2)c2cc(N3CC4CNCC4C3)ccc12` (configuration not stated), the AUClast in data set [3] worked out at 5680 ng·h/mL. In data set [4], the Vd stood at 7.81 L/kg. In data set [5], this compound registered a bioavailability of 98.8%. In [6], this compound had a half-life of 3.41 h. In data set [7], this compound returned a clearance of 28.9 mL/min/kg. The compound also showed a Cmax in data set [8] of 619 ng/mL.
The compound `CSc1nn(-c2ccccc2)c2c(OC3CCNCC3)cccc12` gave a pIC50 in data set [1] of 5.77.
Still for that read-out and setting: the result for `CSc1nn(-c2ccccc2)c2cc(N3CCN(C4CCNCC4)CC3)ccc12` reads 6.17.
In turn, `CSc1nn(-c2ccccc2)c2cc(-c3ccncc3)ccc12` gave a pIC50 in [1] below 5.00.
Compound `COc1ccc(-n2nc(SC)c3ccc(C4=CCNCC4)cc32)cc1` showed a pIC50 in data set [1] of 7.06.
On to `Cn1nc(-c2ccccc2)c2cc(N3CCNCC3)ccc21`, for which the pIC50 in data set [1] was 5.89.
Compound `CSc1nn(-c2cccc(F)c2)c2cc(C3=CCNCC3)ccc12` had a pIC50 in data set [1] of 7.38. Also, the remaining at 10 min in data set [2] stood at 96%.
In [1], `CSc1nn(-c2cccc(C)c2)c2cc(C3=CCNCC3)ccc12` showed a pIC50 of 7.47.
In turn, `CSc1nn(-c2ccc(F)cc2)c2cc(C3=CCNCC3)ccc12` had a pIC50 in data set [1] of 7.64. The remaining at 10 min in data set [2] was found to be 105%.
Consider `CSc1nn(-c2ccccc2)c2cc(C3CCNCC3)ccc12`, for which, in data set [1], the pIC50 was 6.48.
For `CSc1nn(-c2ccccc2)c2c(OCC3CCNCC3)cccc12`, the pIC50 in [1] was 6.62.
